Assay results taken from ChEMBL document CHEMBL5674868, “Cancer Cells Hijack PRC2 to Modify Multiple Cytokine Pathways” (PLoS One, 2015).
Active and inactive are the calls of the source. No cut-off for these calls is given here.

Legend:
Assay type in all cases: cell-based
[1] = target: Histone-lysine N-methyltransferase EZH2 (Homo sapiens) (UniProt Q15910); test: Inhibition of EZH2 in human MCF7 cells assessed as effect on PITX2 mRNA level after 6 hrs by RT-PCR analysis
Procedure, shortened: (§1)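 Cells pretreated for two 4-day cycles with 2 µM GSK343 or UNC1999, then left unstimulated or given human IFNγ for 6 h. RNA reverse-transcribed and measured by quantitative PCR, normalized to β-actin. Three biological replicates per treatment group.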

[2] = target: Histone-lysine N-methyltransferase EZH2 (Homo sapiens) (UniProt Q15910); test: Inhibition of EZH2 in human ASPC1 cells assessed as effect on PITX2 mRNA level after 6 hrs by RT-PCR analysis
Procedure, shortened: (§2)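 Cells were treated for two four-day cycles with 2 μM GSK343 or UNC1999, then left untreated or stimulated with human IFNγ for 6 h. mRNA was measured by reverse transcription quantitative PCR and normalized to β-actin. Three biological replicates were run per treatment group.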

[3] = target: Histone-lysine N-methyltransferase EZH2 (Homo sapiens) (UniProt Q15910); test: Inhibition of EZH2 in human A549 cells assessed as increase in TNF-alpha-induced CXCL-1 level for 24 hrs by multiplexing laser bead assay
Procedure, shortened: (§3)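 A549 cells were pretreated with vehicle or UNC1999 over two four-day cycles at 2 μM. They were seeded at 3×10^4/well, rested for 4 h, then exposed for 24 h to no stimulus, 5 μg/ml E. coli LPS or 10 U/ml TNFα. Secreted cytokines in the supernatants were quantified by a 41-plex laser bead assay.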

[4] = target: Histone-lysine N-methyltransferase EZH2 (Homo sapiens) (UniProt Q15910); test: Inhibition of EZH2 in human A549 cells assessed as increase in LPS-induced CCL-5 level for 24 hrs by multiplexing laser bead assay; procedure, shortened: as §3
[5] = target: Histone-lysine N-methyltransferase EZH2 (Homo sapiens) (UniProt Q15910); test: Inhibition of EZH2 in human A549 cells assessed as increase in TNFalpha-induced CXCL10 level for 24 hrs by ELISA
Procedure, shortened: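 A549 cells were pretreated for two four-day cycles with 2 μM UNC1999 or with DMSO. They were seeded at 3×10^4/well, allowed to settle for 4 h, then given the indicated concentrations of IFNγ, IL1β, LPS or TNFα for 24 h. Secreted IL6, IL8 or CXCL10 in the supernatant was measured by ELISA in duplicate. n = 3; ANOVA followed by Fisher test.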

[6] = target: Histone-lysine N-methyltransferase EZH2 (Homo sapiens) (UniProt Q15910); test: Inhibition of EZH2 in human A549 cells assessed as increase in TNF-alpha-induced CCL7 level for 24 hrs by multiplexing laser bead assay; procedure, shortened: as §3
[7] = target: Histone-lysine N-methyltransferase EZH2 (Homo sapiens) (UniProt Q15910); test: Inhibition of EZH2 in human A549 cells assessed as effect on PITX2 mRNA level after 6 hrs by RT-PCR analysis; procedure, shortened: as §2
[8] = target: Histone-lysine N-methyltransferase EZH2 (Homo sapiens) (UniProt Q15910); test: Inhibition of EZH2 in human HeLa cells assessed as effect on HPRT mRNA level after 6 hrs by RT-PCR analysis in presence of IFN-gamma; procedure, shortened: as §2
[9] = target: Histone-lysine N-methyltransferase EZH2 (Homo sapiens) (UniProt Q15910); test: Inhibition of EZH2 in human HeLa cells assessed as effect on PITX2 mRNA level after 6 hrs by RT-PCR analysis in presence of IFN-gamma; procedure, shortened: as §2
[10] = target: Histone-lysine N-methyltransferase EZH2 (Homo sapiens) (UniProt Q15910); test: Inhibition of EZH2 in human HeLa cells assessed as decrease in H3K27me3 levels at 2 uM after 6 hrs by Western blot analysis
[11] = target: Histone-lysine N-methyltransferase EZH2 (Homo sapiens) (UniProt Q15910); test: Inhibition of EZH2 in human ASPC1 cells assessed as effect on HPRT mRNA level after 6 hrs by RT-PCR analysis in presence of IFN-gamma; procedure, shortened: as §2
[12] = target: Histone-lysine N-methyltransferase EZH2 (Homo sapiens) (UniProt Q15910); test: Inhibition of EZH2 in human A549 cells assessed as increase in LPS-induced TGF-A level for 24 hrs by multiplexing laser bead assay; procedure, shortened: as §3
[13] = target: Histone-lysine N-methyltransferase EZH2 (Homo sapiens) (UniProt Q15910); test: Inhibition of EZH2 in human MCF7 cells assessed as effect on IRF1 mRNA level after 6 hrs by RT-PCR analysis; procedure, shortened: as §2
[14] = target: Histone-lysine N-methyltransferase EZH2 (Homo sapiens) (UniProt Q15910); test: Inhibition of EZH2 in human AsPC1 cells assessed as decrease in H3K27me3 levels at 2 uM after 6 hrs by Western blot analysis
[15] = target: Histone-lysine N-methyltransferase EZH2 (Homo sapiens) (UniProt Q15910); test: Inhibition of EZH2 in human MCF7 cells assessed as effect on IRF1 mRNA level after 6 hrs by RT-PCR analysis in presence of IFN-gamma; procedure, shortened: as §1
[16] = target: Histone-lysine N-methyltransferase EZH2 (Homo sapiens) (UniProt Q15910); test: Inhibition of EZH2 in human A549 cells assessed as increase in TNF-alpha-induced IL-8 level for 24 hrs by multiplexing laser bead assay; procedure, shortened: as §3
[17] = target: Histone-lysine N-methyltransferase EZH2 (Homo sapiens) (UniProt Q15910); test: Inhibition of EZH2 in human HeLa cells assessed as increase in IFN-gamma-induced SUZ12-repressed ISGs mRNA level after 6 hrs by RT-PCR analysis; procedure, shortened: as §2
[18] = target: Histone-lysine N-methyltransferase EZH2 (Homo sapiens) (UniProt Q15910); test: Inhibition of EZH2 in human A549 cells assessed as effect on PITX2 mRNA level after 6 hrs by RT-PCR analysis in presence of IFN-gamma; procedure, shortened: as §2
[19] = target: Histone-lysine N-methyltransferase EZH2 (Homo sapiens) (UniProt Q15910); test: Inhibition of EZH2 in human HeLa cells assessed as effect on IRF1 mRNA level after 6 hrs by RT-PCR analysis; procedure, shortened: as §2
[20] = target: Histone-lysine N-methyltransferase EZH2 (Homo sapiens) (UniProt Q15910); test: Inhibition of EZH2 in human MCF7 cells assessed as increase in IFN-gamma-induced SUZ12-repressed ISGs mRNA level after 6 hrs by RT-PCR analysis; procedure, shortened: as §1
[21] = target: Histone-lysine N-methyltransferase EZH2 (Homo sapiens) (UniProt Q15910); test: Inhibition of EZH2 in human A549 cells assessed as decrease in H3K27me3 levels at 2 uM after 6 hrs by Western blot analysis
[22] = target: Histone-lysine N-methyltransferase EZH2 (Homo sapiens) (UniProt Q15910); test: Inhibition of EZH2 in human ASPC1 cells assessed as increase in IFN-gamma-induced SUZ12-repressed ISGs mRNA level after 6 hrs by RT-PCR analysis; procedure, shortened: as §2
[23] = target: Histone-lysine N-methyltransferase EZH2 (Homo sapiens) (UniProt Q15910); test: Inhibition of EZH2 in human A549 cells assessed as effect on HPRT mRNA level after 6 hrs by RT-PCR analysis in presence of IFN-gamma; procedure, shortened: as §2
[24] = target: Histone-lysine N-methyltransferase EZH2 (Homo sapiens) (UniProt Q15910); test: Inhibition of EZH2 in human A549 cells assessed as effect on HPRT mRNA level after 6 hrs by RT-PCR analysis; procedure, shortened: as §2
[25] = target: Histone-lysine N-methyltransferase EZH2 (Homo sapiens) (UniProt Q15910); test: Inhibition of EZH2 in human A549 cells assessed as increase in LPS-induced IL-8 level for 24 hrs by multiplexing laser bead assay; procedure, shortened: as §3
[26] = target: Histone-lysine N-methyltransferase EZH2 (Homo sapiens) (UniProt Q15910); test: Inhibition of EZH2 in human ASPC1 cells assessed as effect on HPRT mRNA level after 6 hrs by RT-PCR analysis; procedure, shortened: as §2
[27] = target: Histone-lysine N-methyltransferase EZH2 (Homo sapiens) (UniProt Q15910); test: Inhibition of EZH2 in human ASPC1 cells assessed as effect on PITX2 mRNA level after 6 hrs by RT-PCR analysis in presence of IFN-gamma; procedure, shortened: as §2

Sequence of Histone-lysine N-methyltransferase EZH2 (Homo sapiens) (Q15910 whole entry, looked up): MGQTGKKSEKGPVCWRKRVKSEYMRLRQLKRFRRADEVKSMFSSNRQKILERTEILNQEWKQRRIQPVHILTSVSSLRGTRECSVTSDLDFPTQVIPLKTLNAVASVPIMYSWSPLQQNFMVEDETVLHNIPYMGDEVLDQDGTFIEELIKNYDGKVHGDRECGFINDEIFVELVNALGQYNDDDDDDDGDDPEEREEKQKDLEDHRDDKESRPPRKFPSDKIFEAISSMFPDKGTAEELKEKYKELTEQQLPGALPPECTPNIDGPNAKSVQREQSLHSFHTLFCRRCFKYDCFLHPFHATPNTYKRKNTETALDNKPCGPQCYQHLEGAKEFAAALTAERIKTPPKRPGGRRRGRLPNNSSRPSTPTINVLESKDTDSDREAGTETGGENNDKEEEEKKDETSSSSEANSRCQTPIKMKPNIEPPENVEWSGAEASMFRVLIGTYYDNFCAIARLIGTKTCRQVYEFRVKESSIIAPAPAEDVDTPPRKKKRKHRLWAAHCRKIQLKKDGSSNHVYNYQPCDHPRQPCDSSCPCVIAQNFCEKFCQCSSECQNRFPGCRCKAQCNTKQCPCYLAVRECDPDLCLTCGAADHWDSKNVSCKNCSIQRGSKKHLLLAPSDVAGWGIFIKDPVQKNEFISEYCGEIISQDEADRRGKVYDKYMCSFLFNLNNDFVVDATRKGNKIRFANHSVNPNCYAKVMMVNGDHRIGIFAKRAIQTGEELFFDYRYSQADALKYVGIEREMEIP

CCCc1cc(C)[nH]c(=O)c1CNC(=O)c1cc(-c2ccc(N3CCN(C(C)C)CC3)nc2)cc2c1cnn2C(C)C
inhibition [1]: inactive | inhibition [2]: inactive | inhibition [3]: Active | inhibition [4]: Active | inhibition [5]: Active | inhibition [6]: Active | inhibition [7]: inactive | inhibition [8]: inactive | inhibition [9]: inactive | inhibition [10]: Active | inhibition [11]: inactive | inhibition [12]: Active | inhibition [13]: inactive | inhibition [14]: Active | inhibition [15]: inactive | inhibition [16]: Active | inhibition [17]: Active | inhibition [18]: inactive | inhibition [19]: inactive | inhibition [20]: Active | inhibition [21]: Active | inhibition [22]: Active | inhibition [23]: inactive | inhibition [24]: inactive | inhibition [25]: Active | inhibition [26]: inactive | inhibition [27]: inactive
